Experimental data reported in ChEMBL document CHEMBL1152226 (Bioorg Med Chem, 2008).

Key:
[1] = molecular target: Inosine-5'-monophosphate dehydrogenase 1 (Homo sapiens, UniProt P20839); assay: Inhibition of human IMPDH1
Summary of the method: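 Run in duplicate with IMPDH type 1 (100 nM; line 2) or type 2 (30 nM; line 3) in 50 mM Tris pH 8.0, 100 mM KCl, 1 mM DTT, with IMP and NAD substrates. Inhibitors were added from DMSO to 1% final. At 25 °C, NADH formation was followed at 340 nm. Ki(app) came from fitting steady-state velocities versus inhibitor concentration to the Morrison equation.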

[2] = molecular target: Inosine-5'-monophosphate dehydrogenase 2 (Homo sapiens, UniProt P12268); assay: Inhibition of human IMPDH2
[3] = tested on: K562; assay: Antiproliferative activity against human K562 cells after 72 hrs by MTS assay; type: functional, cell-based
[4] = Selectivity ratio of IC50 for human K562 cells to Ki for human IMPDH2; type: ADME, cell-based

Inosine-5'-monophosphate dehydrogenase 1, sequence (P20839 whole entry): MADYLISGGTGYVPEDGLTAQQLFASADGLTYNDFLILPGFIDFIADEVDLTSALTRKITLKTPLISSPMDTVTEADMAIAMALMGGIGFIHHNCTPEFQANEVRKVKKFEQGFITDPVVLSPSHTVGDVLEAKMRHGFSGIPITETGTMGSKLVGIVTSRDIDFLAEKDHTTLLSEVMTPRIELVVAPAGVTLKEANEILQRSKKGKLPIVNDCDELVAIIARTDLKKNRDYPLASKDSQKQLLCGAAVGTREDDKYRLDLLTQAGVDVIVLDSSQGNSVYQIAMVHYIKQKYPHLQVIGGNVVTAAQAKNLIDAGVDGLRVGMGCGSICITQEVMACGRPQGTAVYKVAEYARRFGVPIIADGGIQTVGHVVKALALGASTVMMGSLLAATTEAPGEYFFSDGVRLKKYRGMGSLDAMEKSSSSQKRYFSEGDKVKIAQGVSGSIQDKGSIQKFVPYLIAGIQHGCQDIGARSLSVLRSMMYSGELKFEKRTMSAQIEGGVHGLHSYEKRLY

Compound `COc1c(C/C=C(\C)CCC(=O)O)cc(-c2cnco2)c(OC)c1C` has a Ki [1] of over 100 µM and a Ki [2] of over 100 µM.
Compound `COc1cc(OC)c(-c2cnco2)cc1C/C=C(/C)CCC(=O)O` has an IC50 ([3]; Homo sapiens, K562, 72 h) of 71 µM, a Ki [1] of 97.3 µM and a Ki [2] of 30.1 µM.
`COc1cc(OC)c(-c2cnco2)cc1C/C=C(\C)CCC(=O)O` (stereo in doubt; 3-E) showed an IC50 ([3]; k562) of 88 µM, a Ki [1] of 10.3 µM and a Ki [2] of 2.3 µM.
Compound `COc1cc(OC)c(-c2cnco2)cc1C/C=C(\C)CCC(=O)O` (stereo in doubt; 3) has a Ratio [4] of 10, an IC50 ([3]; Homo sapiens, K562, 72 h) of 56 µM and a Ki [1] of 16 µM. It also gave a Ki [2] of 4.3 µM.
In the case of `COc1cc(C/C=C(\C)CCC(=O)O)ccc1-c1cnco1`, the IC50 ([3]; Homo sapiens, K562, 72 h) is reported as over 100 µM, the Ki [1] is reported as 42.8 µM and the Ki [2] is reported as 14.3 µM.
`COc1ccc(C/C=C(\C)CCC(=O)O)cc1-c1cnco1` showed an IC50 ([3]; Homo sapiens, K562, 72 h) of over 100 µM, a Ki [1] of 20.8 µM and a Ki [2] of 8.7 µM.
